In the library only some 0.35% were active in any assay of this set; here they are far more common.
TNAP act hi DEA = increases human TNAP activity under high phosphate acceptor concentration; P05186; AID 1136; activation factor at 20 µM; purified TNAP, CDP-star luminescence, 1 M DEA, 30 min; active compounds read high; 0 = EDTA background, 1 = DMSO-only activity; 200,000 tested, under 10 active;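 active = activation factor at least 2 at 20 µM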
Target sequence (P05186 whole entry, looked up): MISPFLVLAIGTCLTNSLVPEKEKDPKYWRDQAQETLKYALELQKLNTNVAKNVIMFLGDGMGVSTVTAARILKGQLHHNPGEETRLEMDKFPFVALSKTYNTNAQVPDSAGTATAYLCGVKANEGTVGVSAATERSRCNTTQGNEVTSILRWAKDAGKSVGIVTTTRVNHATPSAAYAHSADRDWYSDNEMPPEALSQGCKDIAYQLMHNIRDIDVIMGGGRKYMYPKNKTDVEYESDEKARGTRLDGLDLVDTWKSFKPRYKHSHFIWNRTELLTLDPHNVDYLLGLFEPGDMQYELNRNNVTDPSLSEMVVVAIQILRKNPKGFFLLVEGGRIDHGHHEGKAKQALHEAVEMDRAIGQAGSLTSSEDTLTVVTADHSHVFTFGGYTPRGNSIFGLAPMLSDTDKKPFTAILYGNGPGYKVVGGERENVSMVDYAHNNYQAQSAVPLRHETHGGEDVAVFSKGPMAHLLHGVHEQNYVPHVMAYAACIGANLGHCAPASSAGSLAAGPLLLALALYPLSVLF
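Assay system: human TNAP; Input: enzyme diluted 1/800 final; Reagent: CDP-star luminogenic substrate at 100 µM final; Timing: 30 min, room temperature; Signal: luminescence; Evaluation: TNAP activation factor scaled between EDTA and DMSO control wells.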
TNAP inh hi DEA = TNAP (human) inhibition, high acceptor | P05186 | purified TNAP, CDP-star luminescence, 1 M DEA | inhibition, % at 20 µM | 200,000 tested, 0.03% active | AID 1135;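 active = over 50% inhibition of tissue-nonspecific alkaline phosphatase at 20 µM in the single-dose screen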
TNAP inh noacc = TNAP (human) inhibition, acceptor-free conditions | P05186 | purified TNAP, CDP-star luminescence, 30 min | inhibition, % at 20 µM | 200,000 tested, 0.26% active | AID 1012;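 active = tissue-nonspecific alkaline phosphatase inhibition above about 50% at 20 µM in the single-dose screen, limit read from the data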
PKD1 inh = blocks activity of human protein kinase D1; Q15139; PKD1 kinase fluorescence polarization assay; inhibition, % (test concentration not listed); 200,000 tested, 0.056% active; AID 797; in the data active = inhibition above about 50%
FP interf 140K = FP interference, PKD inhibitor counter-screen; shares compounds with PKD1 inh; PKD1 FP assay interference counter-screen, fluorescence polarization; inhibition, % at 10 µM; 85 tested, under 10 active; AID 1315; call rule not given here
Large screens that a line does not name were inactive (follow-up assays come after a bar, where shown).

COc1ccc(OC)c(-c2cc(C(=O)Nc3c(C)nn(Cc4ccc(Cl)cc4)c3C)no2)c1	none
O=C(CSc1nc(-c2ccccc2)cs1)NC(=O)NCc1ccco1	none
COc1ccc(C(=O)NNC(=O)c2ccc(S(=O)(=O)N3CC(C)OC(C)C3)cc2)cc1 (stereo unspecified)	none
O=C1CCCc2c1cc(C(=O)NCc1ccco1)c(=O)n2-c1ccccc1	PKD1 inh 52 | FP interf 140K inactive
Cc1occc1C(=O)NC(C)CCc1ccccc1 (stereo unspecified)	PKD1 inh 119 | FP interf 140K inactive
Cc1cc(Nc2cccc(F)c2)nc(NCc2ccccc2)n1	PKD1 inh 56 | FP interf 140K inactive
CCOC(=O)N1CCC(N2CCN(S(=O)(=O)CC)CC2)CC1	PKD1 inh 93 | FP interf 140K inactive
Cc1ccc2nc(SCC(=O)c3c(C)[nH]c4ccccc34)[nH]c2c1	none
COc1ccc(C(OC(=O)c2cccs2)C(=O)NCC2CCCO2)cc1 (stereo unspecified)	none
N#Cc1c(NC(=O)CSc2nnc(-c3ccccc3O)n2-c2ccccc2)sc2c1CCCC2	none
CS(=O)(=O)N1CCN(c2ccc(NC(=O)c3ccc(Br)o3)cc2)CC1	PKD1 inh 91 | FP interf 140K inactive
CC(C)CCN1CN(S(=O)(=O)c2cccs2)c2nc3ccccc3nc21	PKD1 inh 95 | FP interf 140K inactive
C/C(=N\NC(=O)c1cccc(Cl)c1)c1cccc(NC(=O)C(C)C)c1	none
CCOC(=O)c1cccc(NC(=O)CCS(=O)(=O)c2cccc3nsnc23)c1	PKD1 inh 69 | FP interf 140K inactive
CN1CCN(c2ccccc2NC(=O)c2ccc(-c3cccc([N+](=O)[O-])c3)o2)CC1	PKD1 inh 52 | FP interf 140K inactive
Cc1c(CCOC(=O)c2ccc([N+](=O)[O-])cc2)sc[n+]1CC(=O)c1ccccc1	none
O=C(COC(=O)c1n[nH]c2ccccc12)NC(=O)NC1CCCCC1	none
COc1ccccc1NC(=O)COc1cc(C)nc(C(C)C)n1	none
O=C(CN1CCc2ccccc2C1)NC1CCCC1	none
Cc1ccc(-n2c3c(cc(C(=O)NCc4ccco4)c2=O)C(=O)CC(C)(C)C3)cc1	none
Cc1cc(Nc2ccccc2)nc(NCc2ccccc2)n1	none
COc1ccccc1/C=C1\SC(=S)N(CCC(=O)NC2=NCCS2)C1=O	PKD1 inh 52 | FP interf 140K inactive
Cc1ccc(C)c(C(=O)NC(C)CCc2ccccc2)c1 (stereo unspecified)	none
CC(=O)Oc1cc(OC(C)=O)c2c(C)cc(=O)oc2c1	PKD1 inh 54 | FP interf 140K inactive
Cc1ccc(NC(=O)CNc2ccc(Cl)cc2F)cc1	PKD1 inh 86 | FP interf 140K inactive
COc1ccc(-c2nc(SCc3ccccc3)n(C(=O)c3ccco3)n2)cc1	none
CCCCn1c(=O)c(CCC(=O)OCC(=O)Nc2cccc3ccccc23)nc2ccccc21	none
COc1ccc(S(=O)(=O)N2CCC(n3cnc4cc(C(F)(F)F)ccc43)CC2)cc1	PKD1 inh 74 | FP interf 140K inactive
CN(C)c1ccc(/C=C2\SC(=S)N(Nc3ncc(C(F)(F)F)cc3Cl)C2=O)cc1	PKD1 inh 69 | FP interf 140K inactive
O=C(NCCOC(=O)c1ccc(C(=O)OCCNC(=O)c2cccnc2)s1)c1cccnc1	PKD1 inh 105 | FP interf 140K inactive
Cc1c(CCOC(=O)CC23CC4CC(CC(C4)C2)C3)sc[n+]1Cc1ccccc1	none
O=C(CCCSc1nc2sc3c(c2c(=O)[nH]1)CCC3)NCCCO	none
Cc1[nH]nc2c1-c1nc3ccccc3nc1C(C)(C)C2	PKD1 inh 58 | FP interf 140K inactive
Cc1cc(NCCCN)nc(-c2ccccc2O)n1	PKD1 inh 114 | FP interf 140K inactive
Nc1c(-c2ccccc2Cl)cnn1-c1cccc([N+](=O)[O-])c1	none
CCN(CC)c1ccc(NC(=O)COc2ccccc2C#N)cc1S(=O)(=O)Nc1ccc(OC)cc1	PKD1 inh 58 | FP interf 140K inactive
CCC1=NNc2cccc3c(OC)ccc1c23	PKD1 inh 99 | FP interf 140K inactive
CC[n+]1ccccc1/C=C/c1ccc(N(C)C)cc1	none
COc1ccc2c3c(cccc13)C(=O)N(O)C2=O	none
CNC(=O)N(O)C1N(NC(=O)Nc2cccc3ccccc23)C(=S)SC1(C)C (stereo unspecified)	none
Cc1sc(NC(=O)CSc2nnc(-c3ccccc3)o2)c(C#N)c1C	none
CC(OC(=O)c1ccc(NS(=O)(=O)c2cccs2)cc1)C(=O)N(C)C1CCCCC1 (stereo unspecified)	PKD1 inh 51 | FP interf 140K inactive

Source: PubChem BioAssay
